These results are taken from paper PMC10613910 (Heliyon, 2023).

Structures are written as SMILES.

In data set [1] the test system is MDCKII cells overexpressing ABCG2. The note with it: cited from earlier work.
Another data set deals with ABCG2. The note with it: mice with a deficiency of only ABCG2; cited from earlier work.
Data set [2] is described as follows: Influence of novobiocin pretreatment on talazoparib pharmacokinetics in mice. As to conditions: female, FVB, mouse, plasma, po, 0.5 mg/kg, mean (±SEM), N=5; for AUC: 0-4 h. It counts as in vivo. The method in brief:
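Female mice aged 12–20 weeks (wild-type FVB or ABCB1A/ABCB1B/ABCG2-null), fasted 2 h. Pretreatment (50 mg/kg in 5% dextrose) or vehicle given by oral gavage 30 min before test compound (0.1 mg/mL in 10% dimethylacetamide/5% Solutol HS/85% PBS). Blood sampled 5 min–4 h. Plasma assayed by UHPLC-MS/MS with isotope-labelled internal standard. Cmax read from the curve; AUC0–4h by log-linear trapezoidal rule.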

Data set [3] is described as follows: Pharmacokinetics of oral talazoparib in wild-type and ABCB1/ABCG2. It counts as in vivo, mouse. The note with it: talazoparib 0.5 mg/kg p.o.; for Cmax: female, FVB, mouse, plasma, po, 0.5 mg/kg, mean (±SEM). The essentials: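 Adult female FVB wild-type or Abcb1a/Abcb1b/Abcg2-deficient mice (12–20 weeks, 4–5 per group) given test compound 0.5 mg/kg by oral gavage; dosing solution 0.1 mg/mL in 10% dimethylacetamide/5% Solutol HS/85% PBS. Blood at 5, 15, 30 min and 1, 2, 4 h, submandibular then retro-orbital (isoflurane), terminal cardiac. Plasma methanol-precipitated, UHPLC-MS/MS with isotope-labelled IS; Cmax visual, AUC(0–4 h) log-linear trapezoidal.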

For data set [4] the following is noted: clinical studies, oral; cited from earlier work.
Data set [5] in a line: Stability of talazoparib in mouse plasma QC samples. It counts as physicochemical. As to conditions: for Bench-top stability, mean deviation: ambient temperature (25 °C) for 6 h; for Bench-top stability, mean deviation / Auto-sampler stability, mean deviation / Re-injection stability, mean deviation: N=3; for Auto-sampler stability, mean deviation: auto-sampler at 4 °C for 24 h; for Re-injection stability, mean deviation: reanalyzed after 24 h in auto-sampler at 4 °C. The method in brief: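 Spiked mouse plasma QC at low (1.5 ng/mL) and high (80 ng/mL) levels. Conditions: bench-top at ambient temperature 6 h; extracts held in autosampler at 4 °C 24 h; processed samples re-injected after 24 h at 4 °C; three cycles of −80 °C storage for 12 h with room-temperature thaw. Quantified by UHPLC-MS/MS with isotope-labelled IS; acceptable within 85–115% of nominal.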

The mark [6] stands for this setting: ABCB1/ABCG2(−/−) mice, novobiocin 50 mg/kg p.o. 30 min before talazoparib 0.5 mg/kg p.o.
[7] abbreviates: wild-type mice, novobiocin 50 mg/kg p.o. 30 min before talazoparib 0.5 mg/kg p.o.

On to `Cn1ncnc1[C@H]1c2n[nH]c(=O)c3cc(F)cc(c23)N[C@@H]1c1ccc(F)cc1` [Talazoparib], for which the “levels of talazoparib in cells” value in data set [1] is given as “unaltered”. Also, the “levels of talazoparib in plasma” value with ABCG2 is listed as “unaltered”. For the same compound, the exposure (AUC) stood at 890 ng·h/mL in data set [2] (setting [6]) and 615 ng·h/mL in data set [2] (setting [7]). Further, the Cmax came out at 352 ng/mL in data set [2] (ABCB1/ABCG2(−/−) mice, co-treatment none (vehicle), talazoparib 0.5 mg/kg p.o.); 449 ng/mL in data set [2] (setting [6]); 472 ng/mL in data set [2] (wild-type mice, co-treatment none (vehicle), talazoparib 0.5 mg/kg p.o.); 414 ng/mL in data set [2] (setting [7]); 350 ng/mL in data set [3] (ABCB1/ABCG2(−/−) mice, N=4); 360 ng/mL in data set [3] (wild-type FVB mice, N=5). In addition, in data set [3] (ABCB1/ABCG2(−/−) vs wild-type mice), the “increase in AUC with deficiency of ABCB1 and ABCG2” value is given as roughly 1.3 fold. For the same compound, the terminal half-life in data set [4] is listed as roughly 50 h. In data set [5] (bench-top, room temperature, mouse plasma), the “time stable in mouse plasma samples at room temperature” value was “at least 6 h”. In data set [5] (extracted samples at 4 °C in auto-sampler), the “auto-sampler and reinjection stability time” value is given as “at least 24 h”. Moreover, in data set [5] (mouse plasma samples, three freeze-thaw cycles), the “stability after repeated freeze and thaw cycles” value was “remained stable”. Also, the “Bench-top stability, mean deviation” value was 2.15% in data set [5] (nominal 1.5 ng/mL, mouse plasma) and −8.09% in data set [5] (nominal 80 ng/mL, mouse plasma). Further, the “Auto-sampler stability, mean deviation” value was −4.34% in data set [5] (nominal 1.5 ng/mL) and −5.14% in data set [5] (nominal 80 ng/mL). Further, the figures for the “Re-injection stability, mean deviation” value in data set [5] (nominal 1.5 ng/mL) and in data set [5] (nominal 80 ng/mL) were 0.64% and 0.62%, respectively.
